The values that follow come from article PMC6127844 (Journal of Enzyme Inhibition and Medicinal Chemistry, 2018).

Usually EC50 stands for the concentration giving half of the maximal effect. The inhibition is the change of the read-out against control, counted positive when it falls.

Where two headings read alike, the source gives them in different places. Bounds are passed on as bounds.

In one data set the test system is SH-SY5Y cells. The data set is described as follows: Concentration screening for nontoxic concentration. Format: cell-based, human. Conditions: 24 h, MTT. A digest of the protocol: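 SH-SY5Y human neuroblastoma cells grown in DMEM with 10% heat-inactivated FCS, penicillin and streptomycin at 37 °C in 5% CO2. Plated at 0.12 × 10^6 cells/ml. Test compound from 25 mM DMSO stock, screened at 5 to 30 μM. MTT (0.5 mg/ml) for 3 h at 37 °C; formazan dissolved in 0.04 M HCl/isopropanol and read at 570 nm. Expressed as % of untreated cells.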

Data set [1] concerns the target T1, Aβ1–42 (Homo sapiens, UniProt P05067). Put plainly: TEM imaging of Aβ1–42 aggregation. Summed up: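 Aβ1–42 film dissolved by sonication in CH3CN/NaCl/NH4OH and diluted in 50 mM HEPES, pH 6.6. Mixed with test compound, with or without CuCl2, and incubated 24 h at 37 °C with gentle shaking. Sample applied to formvar/carbon Cu grids for 2 min at RT, washed with water and stained with 1% uranyl acetate for 1 min. Imaged at 200 kV, 10000–20000×.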

The conditions of data set [2]: physiological pH, CL/CM=10, CM=1 μM; cited from earlier work.
The target in data set [3] is T1, Aβ1–42. To be noted: cited from earlier work.
Data set [4] in a line: Antioxidant activity, DPPH radical scavenging. To be noted: read-out: DPPH radical scavenging EC50. Summed up: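 DPPH at 0.002% in methanol mixed with the test compound in methanol at five concentrations. Incubated 30 min at RT, protected from light. Absorbance read at 517 nm against a methanol blank. %AA = 100×(A_DPPH − A_sol)/A_DPPH. Run in duplicate. EC50 taken from a plot of antioxidant activity against compound concentration.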
A general note: Loss of DPPH colour is used to gauge radical scavenging.

Data set [5] has as its target T1, Aβ1–42. Put plainly: Inhibition of Cu. It is filed as biochemical. To be noted: read-out: Inhibition of Aβ aggregation in the presence of copper(II). A digest of the protocol:
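Aβ1–42 pretreated with HFIP, held as stock in CH3CN/Na2CO3/NaOH, then diluted to 40 μM in 0.215 M phosphate, pH 8.0. Incubated 24 h at 37 °C with or without test compound (80 μM), with CuCl2 (40 μM) for the Cu(II) condition. ThT (5 μM, glycine–NaOH pH 8.5) fluorescence read at 446/485 nm, corrected for peptide-free blanks. % inhibition taken versus no compound; mean ± SEM of duplicates from two experiments.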

The conditions of data set [6]: read-out: DPPH radical scavenging EC50, cited from earlier work.

T1 sequence (P05067 672-713): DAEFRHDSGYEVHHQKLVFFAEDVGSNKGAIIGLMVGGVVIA

In the data set on SH-SY5Y cells, `O=C(NCC1CCN(Cc2ccccc2)CC1)c1ccc2[nH]c(-c3ccccc3O)nc2c1` [Compound 1, N-((1-benzylpiperidin-4-yl)methyl)-2-(2-hydroxyphenyl)-1H-benzo[d]imidazole-5-carboxamide] had a Highest nontoxic concentration of 2.5 µM. In addition, the “Aβ aggregates seen by TEM” value was “quite sparse” at Aβ1–42 [1] (absence of copper) and “reduction of Aβ aggregates” on Aβ1–42 [1] (presence of copper).
As for `O=C(NCCN1CCN(Cc2ccccc2)CC1)c1ccc2[nH]c(-c3ccccc3O)nc2c1` [Compound 2, N-(2-(4-benzylpiperazin-1-yl)ethyl)-2-(2-hydroxyphenyl)-1H-benzo[d]imidazole-5-carboxamide], in the data set on SH-SY5Y cells, the Highest nontoxic concentration came out at 5 µM. For the same compound, in data set [2], the pCu is given as 11.4. The “Aβ aggregates seen by TEM” value on Aβ1–42 [3] (absence of copper) is reported as “a reduction of Aβ aggregates was also observed”; on Aβ1–42 [3] (presence of copper), “reduction of Aβ aggregates”. In addition, the EC50 in data set [4] was determined as 594 ± 4 µM.
As to `O=C(NCCN1CCN(Cc2ccccc2)CC1)c1cc2cccc(O)c2o1` [Compound 3, N-(2-(4-benzylpiperazin-1-yl)ethyl)-7-hydroxybenzofuran-2-carboxamide], the inhibition at Aβ1–42 [5] is 35.5%.
Turning to `O=C(NCC1CCN(Cc2ccccc2)CC1)c1cc2ccccc2o1` [Compound 4, N-((1-benzylpiperidin-4-yl)methyl)benzofuran-2-carboxamide], the Highest nontoxic concentration with SH-SY5Y cells stood at 30 µM.
With `O=C(NCCN1CCN(Cc2ccccc2)CC1)c1cc2ccccc2o1` [Compound 5, N-(2-(4-benzylpiperazin-1-yl)ethyl)benzofuran-2-carboxamide], the Highest nontoxic concentration in the data set with SH-SY5Y cells worked out at 30 µM.
`COc1cccc2cc(C(=O)NCC3CCN(Cc4ccccc4)CC3)oc12` [Compound 6, N-((1-benzylpiperidin-4-yl)methyl)-7-methoxy-benzofuran-2-carboxamide] registered a Highest nontoxic concentration in the data set on SH-SY5Y cells of 20 µM.
As to `COc1cccc2cc(C(=O)NCCN3CCN(Cc4ccccc4)CC3)oc12` [Compound 7, N-(2-(4-benzylpiperazin-1-yl)ethyl)-7-methoxybenzofuran-2-carboxamide], in the data set on SH-SY5Y cells, the Highest nontoxic concentration was 30 µM.
`Nc1c2c(nc3ccccc13)CCCC2` [Tacrine, tacrine]: the EC50 in data set [6] is more than 1000 µM.
`Cc1c(C)c2c(c(C)c1O)CCC(C)(C(=O)O)O2` (stereo not drawn) [Trolox]: the EC50 in data set [6] (same experimental method) is 15 µM.
